From PubChem
PRMT1 inh: PRMT1 (human) inhibition, primary screen | 1.3% of 370,000 active | recombinant PRMT1, activity-based probe fluorescence polarization | inhibition, % at 2.79 µM;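 active = inhibition above about 21% made by adding two undisclosed values, limit read from the data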
mABHD4 FP: ABHD4 (mouse) inhibition, primary FP screen. Q8VD66. purified mABHD4, FP-Rh probe fluorescence polarization. inhibition, % at 8.92 µM. 0.54% of 370,000 active. AID 720543;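 active = inhibition exceeding the mean over every tested compound plus 3 SD, cut at about 30% in these data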;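 also: 0% = plate median of compound wells and 100% = S159A mutant with DMSO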
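System: mouse ABHD4 enzyme, wild type / Medium: HEPES pH 7.0, NaCl, Pluronic buffer / Reagent: FP-Rh activity-based fluorescent probe / Control set: S159A mutant high control, sample median low control / Detection: fluorescence polarization with parallel and perpendicular emission, 525/598 nm / Schedule: 45 min + 60 min at 25 °C / Compound dosing: 8.92 µM, single dose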
HTRA1 inhibitor: HTRA1 (human) protease inhibition; Q92743; recombinant HTRA1, FP-rhodamine activity-based probe, fluorescence polarization; inhibition, % at 5.96 µM; 0.5% of 340,000 active; AID 504803; in the data active = inhibition above about 36%;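 also: 0% = enzyme with DMSO and 100% = wells lacking enzyme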
Target sequence (Q92743 whole entry, looked up): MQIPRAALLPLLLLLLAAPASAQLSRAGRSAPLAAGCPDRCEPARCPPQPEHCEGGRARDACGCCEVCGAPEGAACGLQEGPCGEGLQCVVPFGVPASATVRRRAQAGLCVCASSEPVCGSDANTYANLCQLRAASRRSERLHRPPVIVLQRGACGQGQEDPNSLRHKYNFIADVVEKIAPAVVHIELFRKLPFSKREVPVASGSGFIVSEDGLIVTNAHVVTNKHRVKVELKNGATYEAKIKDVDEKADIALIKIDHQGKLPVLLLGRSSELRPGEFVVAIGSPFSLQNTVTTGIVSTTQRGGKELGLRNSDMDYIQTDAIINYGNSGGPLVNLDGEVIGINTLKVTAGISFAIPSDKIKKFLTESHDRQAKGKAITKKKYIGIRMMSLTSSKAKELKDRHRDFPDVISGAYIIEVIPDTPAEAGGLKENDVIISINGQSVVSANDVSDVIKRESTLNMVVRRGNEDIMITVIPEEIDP
TCR-CD3 inh: blocks the human TCR-CD3 interaction; TAMRA-labeled TCR probe fluorescence, biochemical; inhibition, % at 9.4 µM; 0.37% of 360,000 active; in the data active = inhibition above about 19%;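 also: recombinant mutant TCR 2C K166C tagged with TAMRA read by polarization; 0% = receptor in buffer alone and 100% = receptor with positive control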
SIAE inh: human SIAE inhibition, primary screen; SIAE FP-Rh probe binding, fluorescence polarization; inhibition, % at 9.66 µM; 0.69% of 370,000 active; AID 1053197;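 active = inhibition above a cutoff: mean of compounds within the control limits plus 3 SD of those, cut at about 17% in these data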;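 also: 0% = plate median of compound wells and 100% = probe without SIAE protein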
Active calls of the source: *; . = no result shown. In the library only some 2.5% were active in any assay of this set; here they are far more common.

SMILES	PRMT1 inh	mABHD4 FP	HTRA1 inhibitor	TCR-CD3 inh	SIAE inh
COc1cc(OC)cc(-c2nnc(SCc3ccc(C(=O)O)cc3)o2)c1	22.3*	-17.6	0.5	-6.1	-7.9
CN1C(=O)c2cccc3c(S(=O)(=O)NCc4ccco4)ccc1c23	21.7*	3.0	-3.2	-6.9	5.1
COc1ccc(NC(=S)N2CCN(C)CC2)cc1	-1.8	-3.2	.	-0.1	4.4
Cc1cc(C)nc(Nc2nc(=O)c3ccccc3s2)n1	43.6*	4.6	1.8	8.9	7.2
N#Cc1ccc(C(C(=O)NC2CCCCC2)n2c(=O)c(-c3ccco3)nc3ccccc32)cc1 (stereo not given)	22.4*	-3.5	.	3.3	-16.5
COc1ccc(-c2oc3c(OC)c(OC)c(OC)c(O)c3c(=O)c2OC)cc1OC	0.7	1.4	17.9	11.0	6.7
Cc1ccc(CCNc2ccc3ccccc3c2)cn1	22.6*	5.3	0.5	-0.8	0.3
Nc1nc(SCC(=O)NCCC(c2ccccc2)c2ccccc2)n[nH]1	-1.6	-1.2	0.5	9.7	0.4
CC1(C)Cc2c(c(=S)nc(-c3ccccc3)n2CCOCCO)CO1	21.9*	3.1	-0.5	6.6	-3.0
N/C(=N\OC(=O)c1ccc2c(c1)OCO2)c1cccc(Br)c1	0.3	3.6	-12.9	2.6	-3.8
CNc1cccnc1C=NNC(N)=S	24.2*	3.2	2.9	0.3	5.4
COC(=O)[C@H](CO)N1C(=O)[C@@H]2[C@H](C1=O)C1C=C[C@H]2C1	-3.2	2.5	12.9	0.5	1.3
CCCCCNC(=O)C(C1CC1)n1c(=O)c(-c2ccco2)nc2ccccc21 (stereo not given)	22.2*	5.5	.	-1.4	3.5
N#C/C(C(=O)Nc1ccc(Cl)cc1)=C(/S)Nc1ccccc1	90.5*	19.6	-37.1	-0.9	5.7
CCOC(=O)C1=C(CSc2nc(CC)c(C)cc2C#N)OC(N)=C(C#N)C1c1ccc(OC)cc1 (stereo not given)	21.2*	-25.4	-33.7	-10.7	-0.3
Cc1ccc2[nH]c(C(=O)N3CCOCC3)cc2c1	-0.9	-0.5	5.5	5.1	-5.9
COC(=O)C(CC(=O)c1ccc(Br)cc1)n1cccn1 (stereo not given)	22.3*	-0.2	0.6	-1.0	0.9
CCN(CC)CC#CCC(C)(c1ccccc1)c1ccccc1	-0.9	-10.5	-1.5	4.2	5.0
COc1ccc(C2/C(=C(/O)c3ccc(C)cc3)C(=O)C(=O)N2C)cc1 (stereo not given)	3.8	1.0	-5.4	1.8	12.0
COc1ccc(CN=Cc2c(C(=O)O)[nH]c3ccccc23)cc1	2.8	2.4	6.8	-5.7	-4.6
COc1ccc([C@H]2C[C@@H](n3cc(-c4ccc(F)cc4)nn3)[C@H](O)CN2C(=O)C2CCCCC2)cc1	-5.6	-8.8	-4.4	0.0	-0.9
O=C(O)c1cc(O)c2c(c1)C(=O)c1cccc(O)c1C2=O	32.2*	98.5*	30.6	11.4	11.8
CCN(CC)CCn1c2c(c(SCC(=O)Nc3ccccc3Cl)nc1=O)CCCC2	-6.7	1.1	3.8	5.9	-0.1
COc1ccc(Nc2cc(C)c3c(O)cccc3n2)cc1	-1.6	18.6	7.1	5.9	10.3
O=C(Cn1c(=O)c2cccn2c2cccnc21)NCCCN1CCN(c2ccccc2)CC1	-5.0	0.4	.	.	5.8
SMILES	PRMT1 inh	mABHD4 FP	HTRA1 inhibitor	TCR-CD3 inh	SIAE inh
N#C/C(=C\c1ccc(O)c(O)c1)C(=O)N1CCCC1	6.0	21.6	9.7	7.6	11.3
CC/C(=N\Nc1ccccc1[N+](=O)[O-])c1ccc(O)cc1	2.0	40.0*	.	6.5	8.1
Cc1ccc(P(=O)(CSC(=N)N)c2ccc(C)cc2)cc1	69.7*	0.3	-5.4	7.3	0.6
CCCC1CCC2(CCCN2CCOC(=S)Nc2ccccc2Cl)CC1 (stereo not given)	3.1	3.0	.	.	-6.2
O=C(NCc1ccco1)c1cnn2c(C(F)(F)F)cc(-c3cccs3)nc12	23.3*	3.3	-12.8	-7.5	-1.6
Fc1ccc(C[n+]2csc3ccccc32)cc1	73.9*	-9.3	5.5	-0.3	2.6
N#CN(Cc1ccccc1)Cc1ccccc1	0.8	0.9	-4.2	9.0	0.6
Cc1ccccc1NC(=O)c1c(C)[nH]c(=S)c(C#N)c1-c1ccco1	24.5*	-8.1	-14.5	-3.2	-6.2
Cc1cccc(OCC(=O)NN2C(=O)C3C4C=CC(O4)C3C2=O)c1 (stereo not given)	0.7	5.8	10.2	2.8	-3.4
O=C(NCCc1ccco1)c1cc(COc2cccc(C(F)(F)F)c2)on1	3.2	-13.1	-21.8	2.1	-4.8
COc1ccccc1N1C(=O)C=C(Sc2nc(C)cc(C)n2)C1=O	24.2*	-8.7	.	-11.4	-5.0
O=C(Nc1ccc(F)cc1F)c1cc(-c2ccco2)nc2ccccc12	22.6*	-10.8	-26.0	-1.0	-9.4
Fc1ccc(-c2ccnc(=S)[nH]2)cc1	23.4*	-8.6	4.2	0.4	7.5
O=Cc1ccc(/C=C2\c3ccccc3C(=O)N2c2ccccc2)o1	17.6	41.1*	.	-3.8	9.6
CN(C(=O)C(C)(C)C)[C@H]1C[C@H]2c3[nH]c4ccccc4c3CCN2C(=O)[C@H]1CO	0.9	2.1	8.9	2.5	1.9
Cc1nc2cc3nc(C)sc3cc2s1	21.8*	-1.6	4.3	-3.8	2.1
CCc1nc2ccc(C(=O)N3CCN(C(=O)c4ccco4)CC3)cn2c1N(C)C(=O)c1cccc(OC)c1	0.3	4.1	.	6.0	4.4
CCOc1ccc(-c2nc(C#N)c(NCc3ccc4c(c3)OCO4)o2)cc1	-1.5	-0.2	3.6	4.3	17.8*
CCc1ccc(S(=O)(=O)Nc2ccc(O)c3ccccc23)cc1	6.2	28.9	1.9	-10.9	-4.4
CC(OC(=O)c1cccc(Cl)c1)C(=O)NC1CCCCC1C (stereo not given)	12.8	-0.9	1.0	3.7	-1.9
COC(=O)C1=C(C)Nc2ccc(C)cc2S1	23.6*	-5.2	6.0	-9.7	-14.4
COc1ccccc1C(=O)Nc1ccccc1SC(=O)c1ccccc1OC	52.4*	-11.8	-9.7	0.5	-20.9
O=[N+]([O-])c1cc2oc3c(c2c(C=NCc2ccncc2)c1O)CCCC3	.	.	49.6*	.	.
O=C1CS/C(=C/C(=O)c2ccccc2)N1	-1.5	1.4	2.7	-2.9	-9.2
Brc1ccc([C@H]2CN3CCSC3=N2)cc1	3.0	8.4	-2.3	-0.3	7.9
O=C(O)c1cccc(S(=O)(=O)Nc2ccc3oc(=O)sc3c2)c1	85.3*	17.7	7.7	3.6	0.3
N=C(N)SCP(=O)(c1ccccc1)c1ccccc1	67.8*	5.9	-4.7	-3.7	-2.3
CC(C)(C)NC(=O)C(c1cccc2ccccc12)n1c(=O)c(-c2ccco2)nc2ccccc21 (stereo not given)	21.7*	-14.5	.	-10.1	-0.5
N=c1n(CCN2CCOCC2)c2ccccc2n1CC(=O)c1cccc([N+](=O)[O-])c1	7.9	4.4	1.6	3.5	2.3
